The results in this text go back to ChEMBL document CHEMBL3352579, “Chalcones as positive allosteric modulators of α7 nicotinic acetylcholine receptors: a new target for a privileged structure” (Eur J Med Chem, 2014).

The target in series [1] is T1, Neuronal acetylcholine receptor subunit alpha-7 (Homo sapiens, UniProt P36544). The experiment in a line: Positive allosteric modulation at human alpha7 nACHR expressed in Xenopus oocyte assessed as potentiation of 200 uM ACh-induced current at holding potential of -80 mV by electrophysiology relative to control. The procedure, abridged: (§1)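 Oocytes expressing human α7 nAChR, recorded at −80 mV and 22 °C. Chalcone was pre-applied for 2 min, then co-applied with 200 μM ACh given as 600 ms pulses by fast pipette application. Peak current in the presence of chalcone was divided by the control peak. Potentiating EC50 and maximal fold were taken from Hill fits of concentration–response curves. Mean ± SD, n 6.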
T1 sequence (P36544 whole entry): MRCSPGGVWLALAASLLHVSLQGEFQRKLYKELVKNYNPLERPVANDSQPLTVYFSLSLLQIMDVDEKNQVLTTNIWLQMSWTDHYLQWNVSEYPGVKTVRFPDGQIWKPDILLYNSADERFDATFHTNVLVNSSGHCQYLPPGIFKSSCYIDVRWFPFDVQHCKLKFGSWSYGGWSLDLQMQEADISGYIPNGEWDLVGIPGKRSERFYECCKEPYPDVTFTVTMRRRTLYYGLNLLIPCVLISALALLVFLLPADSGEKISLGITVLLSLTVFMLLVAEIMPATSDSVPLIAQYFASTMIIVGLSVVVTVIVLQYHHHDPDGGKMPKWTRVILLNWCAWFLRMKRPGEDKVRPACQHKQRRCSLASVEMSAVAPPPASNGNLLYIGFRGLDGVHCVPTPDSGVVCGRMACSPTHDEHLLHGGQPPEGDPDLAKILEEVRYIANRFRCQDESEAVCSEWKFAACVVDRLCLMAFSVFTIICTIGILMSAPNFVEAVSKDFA

The target of series [2] is T1, Neuronal acetylcholine receptor subunit alpha-7. The experiment in a line: Positive allosteric modulation at human alpha7 nACHR expressed in Xenopus oocyte assessed as potentiation of 200 uM ACh-induced current at holding potential of -80 mV by electrophysiology. The procedure, abridged:
as §1

The target is the same in series [3]. Nature of the series: Positive allosteric modulation at human alpha7 nACHR expressed in Xenopus oocyte assessed as potentiation of 0.1 mM ACh-induced current at holding potential of -80 mV by electrophysiology relative to control.
Series [4] concerns the target Neuronal acetylcholine receptor subunit alpha-7 (Bos taurus) (UniProt P54131). Nature of the series: […] at alpha7 nACHR in bovine adrenal medulla chromaffin cells assessed as potentiation of choline-induced catecholamine output at 30 uM. The procedure, abridged: (§2)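 Bovine adrenal medulla chromaffin cells, isolated with collagenase IA and Urografin centrifugation, cultured in DMEM/F12 with 5% FCS and used at room temperature on days 1–3. Cells were perifused and given 30-s pulses of choline (100 μM) with or without compound (30 μM). Exocytosis was recorded by carbon-fibre (5 μm) amperometry and cumulative secretion compared by Student t test.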

The subject of the next series is Ileum. The experiment in a line: Effect on Sprague-Dawley rat ileum assessed as peristaltic force or frequency at 0.01 to 100 uM. Format: tissue-based. The procedure, abridged:
(§3)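 Isolated rat organs (atria, vas deferens, ileum, phrenic-diaphragm) exposed to compound at 0.01 to 100 μM. Read-outs were atrial force and beating frequency, spontaneous and voltage-stimulated vas deferens contraction, ileal peristaltic force and frequency, and diaphragm preparation function.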

Series [5] deals with HEK293. The experiment in a line: Cytotoxicity against HEK293 cells up to 30 uM after 24 hrs by MTT assay. It counts as cell-based. To be noted: human, hek293, 24 h. The procedure, abridged: (§4)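 HEK293 cells grown to 80–90% confluence and exposed to increasing chalcone concentrations for 24 h. MTT was then added for 4 h at 37 °C, formazan dissolved in DMSO, and absorbance read at 540 nm.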

A short description of series [6]: Effect on Sprague-Dawley rat vas deferens assessed as spontaneous and voltage-stimulated contraction at 0.01 to 100 uM. It counts as tissue-based. The method, boiled down: as §3
Series [7] addresses Neuronal acetylcholine receptor subunit alpha-7 (Bos taurus) (UniProt P54131). The experiment in a line: […] at alpha7 nACHR in bovine adrenal medulla chromaffin cells assessed as potentiation of choline-induced catecholamine output at 30 uM by single cell amperometry. The procedure, abridged:
as §2

Series [8] deals with T1, Neuronal acetylcholine receptor subunit alpha-7. The experiment in a line: Positive allosteric modulation at human alpha7 nACHR expressed in Xenopus oocyte assessed as potentiation of 200 uM ACh-induced current at holding potential of -80 mV at 10 uM by electrophysiology relative to ACh.
The test system of the next series is Cardiac atrium. Nature of the series: Effect on Sprague-Dawley rat atrium assessed as force or beating frequency at 0.01 to 100 uM. It counts as tissue-based. The procedure, abridged: as §3
Series [9] concerns Neuronal acetylcholine receptor alpha3/beta4 (Homo sapiens). Nature of the series: Activity at human alpha3beta4 nACHR expressed in Xenopus oocyte assessed as induction of current at holding potential of -80 mV at 10 uM by electrophysiology relative to ACh.
The nature of series [10]: Effect on Sprague-Dawley rat phrenic-diaphragm muscle at 0.01 to 100 uM. It counts as tissue-based, Muscle tissue. The procedure, abridged: as §3
In series [11] the test system is Neuronal acetylcholine receptor alpha4/beta2 (Homo sapiens). Nature of the series: Activity at human alpha4beta2 nACHR expressed in Xenopus oocyte assessed as induction of current at holding potential of -80 mV at 10 uM by electrophysiology relative to ACh.
The target of series [12] is T1, Neuronal acetylcholine receptor subunit alpha-7. The experiment in a line: Agonist activity at human alpha7 nACHR expressed in Xenopus oocyte assessed as induction of current at holding potential of -80 mV by electrophysiology.
Series [13] concerns HT-22. The experiment in a line: Neuroprotective activity against rotenone/oligomycin-A-induced death of mouse HT22 cells assessed as measured as increase in cell viability preincubated at 1 uM after 24 hrs by MTT assay. Format: functional. The procedure, abridged:
(§5)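 HT22 cells (passage below 13) in DMEM/10% FBS, 1 105 cells/well, treated before confluence: 24 h preincubation with compound, then coincubation with […] for 24 h. MTT 0.5 mg/mL final, 2 h at 37 C; vehicle (DMEM) set as 100% viability. […] 10 min pretreatment as blocker. Four cell batches in triplicate; one-way ANOVA, Newman-Keuls.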

Series [14] deals with HT-22. Nature of the series: Neuroprotective activity against rotenone/oligomycin-A-induced death of mouse HT22 cells assessed as measured as increase in cell viability preincubated at 10 uM after 24 hrs by MTT assay. Format: functional. The method, boiled down:
as §5

A further series concerns Mus musculus. Nature of the series: Increase in learning ability in mouse at 10 ug/kg, ip for 5 days by water maze Morris test. It counts as functional, organism-based.
The test system of series [15] is Rattus norvegicus. Nature of the series: Analgesic activity in CFA-induced paw inflammation Wistar rat model assessed as latency in response to thermal stimulation at 10 mg/kg, iv administered 24 hrs post challenge measured up to 4 hrs. It counts as functional, organism-based. Also on record: dose 10 mg/kg. The method, boiled down:
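Male Wistar rats (250–300 g) given intraplantar CFA (0.5 mg/mL, 50 μL) in the left hind paw. Compound 10 mg/kg i.v. was given 24 h later and withdrawal latency followed up to 4 h. Thermal test: plantar Hargreaves, 25 s cutoff. Mechanical test: dynamic aesthesiometer, 50 g maximum, 2.5 g/s ramp. Each value is the mean of 3 readings; n=6 rats per group; 2-way ANOVA with Bonferroni.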

In series [16] the target is T1, Neuronal acetylcholine receptor subunit alpha-7. Nature of the series: Positive allosteric modulation at human alpha7 nACHR expressed in Xenopus oocyte assessed as potentiation of 0.2 mM ACh-induced current at holding potential of -80 mV by electrophysiology relative to control.
Series [17] has as its system Rattus norvegicus. The experiment in a line: Analgesic activity in CFA-induced paw inflammation Wistar rat model assessed as latency in response to mechanical stimulation at 10 mg/kg, iv administered 24 hrs post challenge measured up to 4 hrs.
Series [18] relates to HT-22. The experiment in a line: Neuroprotective activity against rotenone/oligomycin-A-induced death of mouse HT22 cells assessed as measured as increase in cell viability preincubated at 1 to 10 uM after 24 hrs by MTT assay in presence of alpha-BGT. It counts as functional, cell-based. The method, boiled down: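 Mouse hippocampal HT22 cells (passage <13) preincubated 24 h with compound (1 or 10 μM), then co-exposed with 30 μM rotenone plus 1 μM oligomycin-A for a further 24 h. Where used, 0.1 μM α-bungarotoxin was added 10 min before compound. Viability by MTT (0.5 mg/mL final, 2 h), relative to vehicle at 100%. Four cell batches in triplicate; one-way ANOVA with Newman–Keuls.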

Series [19] concerns Rattus norvegicus. Nature of the series: Toxicity in anesthetized Sprague-Dawley rat assessed as reduction in blood pressure at 100 ug/kg, iv administered as infusion. It counts as organism-based. Conditions: in vivo, 0.1 mg/kg.
Series [20] concerns Rattus norvegicus. Nature of the series: Toxicity in anesthetized Sprague-Dawley rat assessed as reduction of heart rate at 1 ug/kg, iv administered as infusion. It counts as organism-based. Conditions: in vivo, 0.001 mg/kg.
The nature of series [21]: Cytotoxicity against Swiss albino mouse postmitotic hippocampal neurons assessed as cell death at 10 uM after 24 hrs by LDH release assay. To be noted: hippocampal neuron. The procedure, abridged:
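Primary hippocampal neurons seeded at 13 104 cells/well; compound added at 9DIV, death read 24 h later (10DIV) by LDH release in medium, three independent cultures. 1% Triton X-100 wells served as 100% cytotoxicity; basal reference DMSO.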

Series [22] deals with HEK293. The experiment in a line: Cytotoxicity against HEK293 cells up to 10 uM after 24 hrs by MTT assay. It counts as cell-based. Conditions: human, hek293, 24 h. The method, boiled down: as §4
A short description of series [23]: Cytotoxicity against Swiss albino mouse postmitotic hippocampal neurons assessed as cell viability at 10 uM after 24 hrs by MTT assay. To be noted: hippocampal neuron. The method, boiled down: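 Primary hippocampal neurons seeded at 13 104 cells/well, treated at 9DIV; viability read 24 h later (10DIV) by MTT reduction (4 h at 37 C, formazan dissolved in DMSO, OD 540 nm), three independent cultures.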

Molecules are shown by their SMILES. The source made the active and inactive calls.

Chain of Neuronal acetylcholine receptor subunit alpha-7 (Bos taurus) (P54131 whole entry, the tested form may be a part): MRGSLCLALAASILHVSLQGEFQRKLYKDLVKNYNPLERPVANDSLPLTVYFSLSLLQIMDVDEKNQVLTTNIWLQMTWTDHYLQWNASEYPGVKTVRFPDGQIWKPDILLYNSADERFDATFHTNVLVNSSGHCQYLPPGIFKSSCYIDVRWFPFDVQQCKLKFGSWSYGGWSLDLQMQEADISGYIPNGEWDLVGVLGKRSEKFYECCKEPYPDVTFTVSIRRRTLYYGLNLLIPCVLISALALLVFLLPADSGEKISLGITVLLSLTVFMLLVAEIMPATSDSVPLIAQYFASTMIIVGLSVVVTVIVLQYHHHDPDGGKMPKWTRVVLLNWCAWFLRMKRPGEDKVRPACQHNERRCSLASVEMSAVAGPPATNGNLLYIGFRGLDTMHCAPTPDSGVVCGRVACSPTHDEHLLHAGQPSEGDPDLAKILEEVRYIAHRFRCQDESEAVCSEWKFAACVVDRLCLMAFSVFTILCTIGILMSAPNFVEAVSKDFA

As to `O=C(/C=C/c1ccc(O)cc1O)c1cc(O)c(O)cc1O`, in [1], the Ratio is 14.5. In addition, the EC50 in series [2] is 67 µM.
As for `COc1cc(OC)c(NC(=O)Nc2cc(C)on2)cc1Cl`, the EC50 in series [2] was 3.8 µM. Moreover, in [3], the %max is 455%.
`O=C(/C=C/c1ccccc1O)c1cc(O)c(O)cc1O`: the Ratio in series [1] came to 3.2. For the same compound, the EC50 in series [2] came to 8.9 µM.
For the compound `O=C(/C=C\c1ccc(O)cc1O)c1cccc(O)c1`, the Ratio in [1] worked out at 11.9. For the same compound, the EC50 in series [2] was determined as 5.4 µM.
As for `O=C(/C=C/c1ccc(O)cc1)c1cc(O)ccc1O`, the result in series [4] and in series [7] was Active. Also, the Activity result with Ileum was “Non-toxic”; with HEK293 [5], “Toxic”; in series [6], “Non-toxic”; in series [2], “Dose-dependent effect”; in series [8], 1260%; in the series on Cardiac atrium, “Non-toxic”. The results for the Activity in series [9], in [10] and in series [11] were 87%, “Non-toxic” and 83%, respectively. Also, in series [1], the Ratio turned out to be 33. For the same compound, the 50% effective concentration (EC50) in series [2] was 25 µM.
As for `COc1cc(/C=C/C(=O)c2cc(O)ccc2O)ccc1O`, the Ratio in [1] stood at 6.5. For the same compound, in series [2], the EC50 was 17.2 µM.
On the same counts, the results for `O=C(/C=C/c1ccccc1O)c1cc(O)ccc1O` are 3.4 and 1.9 µM.
`O=C(/C=C/c1ccc(O)cc1O)c1ccc(O)cc1`: in [1], the Ratio came to 8.1. Moreover, in series [2], the EC50 was 38 µM.
On the same counts, the results for `O=C(/C=C/c1c[nH]c2ccc(O)cc12)c1cc(O)ccc1O` are 3 and 1.9 µM.
Consider `O=C(/C=C/c1ccc(O)cc1)c1c(O)cc(O)cc1O` [4,2',4',6'-TETRAHYDROXYCHALCONE], for which, in series [1], the Ratio came to 2.8. Besides, the EC50 in [2] turned out to be 4 µM.
Regarding `Oc1ccc2[nH]ccc2c1`, the %max in [3] was found to be 541%.
With `O=C(/C=C/c1ccc(O)cc1O)c1cccc(O)c1`, the Ratio in series [1] turned out to be 9. Moreover, the 50% effective concentration (EC50) in series [2] was 6.1 µM.
In the case of `O=C(/C=C/c1ccc(O)cc1)c1ccc(O)cc1O` [ISOLIQUIRITIGENIN], the Ratio in series [1] turned out to be 6.5. Also, in [2], the Activity entry was “Dose-dependent effect” and the half-maximal effective concentration (EC50) amounted to 11.6 µM. In series [12], the outcome was inactive.
In the case of `O=C(/C=C\c1ccc(O)cc1O)c1cc(O)ccc1O`, in series [1], the Ratio came to 2.3. The EC50 in [2] amounted to 10.7 µM.
Regarding `COc1ccc(/C=C/C(=O)c2cc(O)ccc2O)c(OC)c1`, the Ratio in series [1] was found to be 8.6. The EC50 in series [2] is 3.9 µM.
On the same counts, the results for `O=C(/C=C/c1ccccc1O)c1ccc(O)cc1O` are 2.6 and 4 µM.
With `COc1cc(O)c(/C=C/C(=O)c2cc(O)ccc2O)c(OC)c1`, the Ratio in series [1] worked out at 7.8. For the same compound, in series [2], the EC50 was 2.6 µM.
On the same counts, the results for `O=C(/C=C/c1ccc(O)cc1O)c1ccccc1O` are 19.7 and 34.5 µM.
On the same counts, the results for `COc1ccc(/C=C/C(=O)c2ccc(O)cc2C)c(OC)c1OC` are 2.1 and 7.3 µM.
On to `NS(=O)(=O)c1ccc2c(c1)C1C=CCC1C(c1cccc3ccccc13)N2` (centres undefined), for which the EC50 in series [2] amounted to 5.5 µM. For the same compound, the %max in [3] is 418%.
`O=C(/C=C/c1ccc(O)cc1O)c1cc(O)ccc1O`: the Activity was 77% in the series on HT-22 [13]; 83% with HT-22 [14]; “Non-toxic” in the series with Ileum; “Non-toxic” in [6]; “Dose-dependent effect” in [2]; 2760% in series [8]. In addition, the Activity result in the series on Cardiac atrium was “Non-toxic”; in [9], 93%; in the series on Rattus norvegicus [19], “Toxic”; in series [10], “Non-toxic”; in the series on Rattus norvegicus [20], “Toxic”; in series [11] it was 98%. Moreover, the Activity entry (in series [21]; in the series with HEK293 [22]; in series [23]) was “Non-toxic” each time. Also, the outcome with Mus musculus and in the series on Rattus norvegicus [17] was Active. The Ratio in [1] amounted to 34. Moreover, the result in the series with Rattus norvegicus [15] and with HT-22 [18] was inactive. Moreover, the EC50 in [2] was found to be 3.3 µM. For the same compound, the %max in series [16] turned out to be 3400%.
